Bioassay records: PubChem BioAssay, several laboratories
Compounds with a hit are over-represented: about 3.2% of the library has one in this group of screens.
UBC13 inh – inhibitors of human UBC13 polyubiquitin chain formation; 330,000 tested, 0.47% active; inhibition, % at 20 µM; AID 485273; TR-FRET; P61088; in the data active = inhibition above about 45%, passing the limit was not always enough
MEKK2 mut-MEK5 – signal of MEK5 binding to mutant human MEKK2 PB1 domain; 290,000 tested, 0.35% active; AID 1530; percent response, % at 10 µM; bead flow cytometry, Alexa488-MEK5 binding to MEKK2 mutant; in the data active = percent response above about 24%, passing the limit was not always enough
MEKK3 PB1 HTS – MEKK3-MEK5 PB1 interaction, increase or decrease | Q99759 | bead-based flow cytometry, Alexa488-MEK5 binding to MEKK3; actives lie on both sides; 0 = blocked by unlabeled MEK5, 100 = vehicle | binding response (% of control), % at 10 µM | 290,000 tested, 1.4% active | AID 1529;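 active = binding response more than 3 SD above or below the average of its plate-row segment, actives on both sides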;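 note: Alexa488 bead fluorescence after subtracting the streptavidin-only scavenger bead signal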
DSG3 Ab inh – blocks pemphigus antibody binding to human desmoglein-3. DSG3-coupled beads, scFv-anti-DSG3-GFP binding, flow cytometry; active compounds read low. binding (percent of control), % at 10 µM. 310,000 tested, 0.48% active;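 active = binding more than 3 SD below its plate's average and above zero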;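 note: hits lower antibody fragment binding to DSG3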
MEKK2 WT-MEK5 – raises or lowers MEK5 binding to wildtype human MEKK2 PB1 domain; binding response (% of control), % at 10 µM; bead flow cytometry, Alexa488-MEK5 binding to MEKK2 WT; actives lie on both sides; Q9Y2U5; 290,000 tested, 1.1% active; in the data active = binding response below about 67% or above about 130%
Apaf1 inhib – blocks human Apaf-1 apoptosome activity; O14727; reconstituted apoptosome caspase-3 activity, DEVD-Rh110 fluorescence; inhibition, % at 20 µM; 330,000 tested, 0.71% active; active = inhibition of at least 40% at 20 µM;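 note: plate controls were DMSO wells for no effect and DEVD-CHO caspase inhibitor wells for full effect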
Target sequence (O14727 whole entry, looked up): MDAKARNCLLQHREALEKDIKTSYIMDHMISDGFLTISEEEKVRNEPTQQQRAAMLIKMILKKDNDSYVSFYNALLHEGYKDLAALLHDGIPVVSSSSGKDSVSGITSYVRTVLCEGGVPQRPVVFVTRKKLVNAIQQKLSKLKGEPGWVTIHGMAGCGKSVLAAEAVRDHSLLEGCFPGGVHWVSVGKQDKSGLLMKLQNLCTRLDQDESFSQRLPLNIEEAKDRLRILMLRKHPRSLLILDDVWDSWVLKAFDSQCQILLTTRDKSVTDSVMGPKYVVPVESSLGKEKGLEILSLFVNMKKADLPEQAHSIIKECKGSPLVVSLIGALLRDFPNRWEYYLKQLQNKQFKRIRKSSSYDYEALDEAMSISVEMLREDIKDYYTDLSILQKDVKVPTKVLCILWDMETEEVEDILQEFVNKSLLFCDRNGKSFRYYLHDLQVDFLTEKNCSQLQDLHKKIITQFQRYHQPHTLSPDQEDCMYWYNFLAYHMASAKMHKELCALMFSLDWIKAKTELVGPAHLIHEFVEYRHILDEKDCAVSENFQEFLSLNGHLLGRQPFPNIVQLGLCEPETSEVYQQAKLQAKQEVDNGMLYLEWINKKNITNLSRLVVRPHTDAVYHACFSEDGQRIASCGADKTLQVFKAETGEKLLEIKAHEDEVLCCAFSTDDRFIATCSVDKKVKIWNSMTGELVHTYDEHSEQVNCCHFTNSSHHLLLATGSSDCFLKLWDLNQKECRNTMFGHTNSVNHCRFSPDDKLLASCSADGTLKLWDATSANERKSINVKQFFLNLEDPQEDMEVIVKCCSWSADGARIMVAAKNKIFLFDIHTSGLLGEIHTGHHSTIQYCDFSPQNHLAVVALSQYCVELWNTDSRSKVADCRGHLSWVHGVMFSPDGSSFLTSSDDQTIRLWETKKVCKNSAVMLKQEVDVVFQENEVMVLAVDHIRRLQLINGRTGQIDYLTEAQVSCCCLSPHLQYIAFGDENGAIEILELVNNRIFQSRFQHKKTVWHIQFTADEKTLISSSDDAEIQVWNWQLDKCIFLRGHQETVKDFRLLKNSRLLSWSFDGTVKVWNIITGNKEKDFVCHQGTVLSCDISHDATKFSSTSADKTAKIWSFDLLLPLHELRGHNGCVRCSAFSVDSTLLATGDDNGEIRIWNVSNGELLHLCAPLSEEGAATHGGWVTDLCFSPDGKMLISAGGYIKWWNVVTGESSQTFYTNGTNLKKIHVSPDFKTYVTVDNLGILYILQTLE
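Assay system: Apoptosome proteins | Medium: pH 7.5 Hepes buffer with CHAPS, BSA, DTT | Also added: Cytochrome c and DEVD-Rh110 substrate | Times: 30 min plus 50 min, RT | Detection: Rhodamine 110 fluorescence at Ex 480/Em 540 nm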
MEKK2wt confirm – raises or lowers MEK5 binding to wildtype human MEKK2, retest; shares compounds with MEKK3 PB1 HTS; bead flow cytometry, Alexa488-MEK5 binding to MEKK2 WT; actives lie on both sides; binding response (% of control), % at 10 µM; 5,900 tested, 2.4% active; in the data active = binding response below about 16% or above about 210%; inactive = in between
MEKK2mut-MEK5 – signal of MEK5 binding to mutant human MEKK2, retest. shares compounds with MEKK3 PB1 HTS. bead flow cytometry, Alexa488-MEK5 binding to MEKK2 mutant. percent response, % at 10 µM. 5,900 tested, 2% active. AID 1893; in the data active = percent response mostly above about 71%, no sharp cut-off; inactive = mostly below about 38%;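 note: higher means compound restores mutant binding toward wildtype level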
MEKK3-MEK5 inh – confirmation of inhibitors of MEK5 binding to human MEKK3; shares compounds with MEKK3 PB1 HTS; bead flow cytometry, Alexa488-MEK5 binding to MEKK3; active compounds read low; binding response (% of control), % at 10 µM; 5,900 tested, 1.8% active; AID 1894;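 active = binding response below 72% of control, or above a set upper limit, though filed actives all read lower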;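 note: 100% = DMSO only wells and 0% = binding blocked by excess unlabeled MEK5; lower values mean stronger disruption of MEK5 binding to MEKK3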
An asterisk follows results filed as active; [ ] = dose if it differs, or a comment.

`CC(=O)c1cc2c(cc1NS(=O)(=O)c1ccccc1)OCO2` gave UBC13 inh 5, MEKK2 mut-MEK5 0, MEKK3 PB1 HTS 104, DSG3 Ab inh 109, MEKK2 WT-MEK5 97 and Apaf1 inhib -12.
For Cc1nnc(SCC(=O)NCc2ccco2)[nH]c1=O the results were UBC13 inh -8, MEKK2 mut-MEK5 7, MEKK3 PB1 HTS 133*, DSG3 Ab inh 93, MEKK2 WT-MEK5 135*, Apaf1 inhib 14, MEKK2wt confirm 104, MEKK2mut-MEK5 3 and MEKK3-MEK5 inh 102.
`Cc1ccc(N(C(=O)c2ccc3c(c2)OCO3)C2C=CS(=O)(=O)C2)cc1C` (stereo unspecified) gave UBC13 inh -10, MEKK2 mut-MEK5 2, MEKK3 PB1 HTS 107, DSG3 Ab inh 101, MEKK2 WT-MEK5 105 and Apaf1 inhib 5.
Screening CCN(CC)CCCN(C(=O)c1ccc(Br)cc1)c1nc(-c2ccc(OC)cc2)cs1 returned UBC13 inh 26, MEKK2 mut-MEK5 24*, MEKK3 PB1 HTS 100, DSG3 Ab inh 116, MEKK2 WT-MEK5 176*, Apaf1 inhib 27, MEKK2wt confirm 152, MEKK2mut-MEK5 21 and MEKK3-MEK5 inh 78.
COc1cccc(CNC(=O)CCCCCn2c(=S)[nH]c3ccc(N4CCOCC4)cc3c2=O)c1 was read as UBC13 inh 6, MEKK2 mut-MEK5 -1, MEKK3 PB1 HTS 130*, MEKK2 WT-MEK5 105, Apaf1 inhib 5, MEKK2wt confirm 96, MEKK2mut-MEK5 -7 and MEKK3-MEK5 inh 98.
For O=C(Nc1cccc(S(=O)(=O)N2CCCCCC2)c1)C1CCC1 the results were UBC13 inh 2, DSG3 Ab inh 104 and Apaf1 inhib 2.
Screening CC(=O)N/C(=C\c1ccccc1)C(=O)OCC(=O)Nc1ccc(C)c(S(=O)(=O)N(C)C)c1 returned UBC13 inh 10 and Apaf1 inhib -5.
CCOc1cc(NC(=S)NCC2CCCO2)c(OCC)cc1NC(=O)c1ccc(OC)cc1 (stereo unspecified) was read as UBC13 inh 1, MEKK2 mut-MEK5 1, MEKK3 PB1 HTS 130*, DSG3 Ab inh 120, MEKK2 WT-MEK5 106, Apaf1 inhib 23, MEKK2wt confirm 96, MEKK2mut-MEK5 -1 and MEKK3-MEK5 inh 103.
O=C(Cc1ccc(Cl)cc1)SCc1ccccc1 was read as UBC13 inh 11, DSG3 Ab inh 103 and Apaf1 inhib 8.
Screening Oc1cccc(/C=N/N=C/c2cccc(O)c2O)c1O returned UBC13 inh -8, MEKK2 mut-MEK5 6, MEKK3 PB1 HTS 107, DSG3 Ab inh 99, MEKK2 WT-MEK5 100 and Apaf1 inhib -7.
Screening O=C(NC1CCN(Cc2ccccc2)CC1)C1CCN(c2nnc(-n3cccc3)s2)CC1 returned UBC13 inh 36, MEKK2 mut-MEK5 50*, MEKK3 PB1 HTS 112, DSG3 Ab inh 103, MEKK2 WT-MEK5 203*, Apaf1 inhib 10, MEKK2wt confirm 183, MEKK2mut-MEK5 65 and MEKK3-MEK5 inh 111.
Screening Cc1nc(NC(=O)C2CCCC2)sc1Cc1ccc2c(c1)OCO2 returned UBC13 inh -5, MEKK2 mut-MEK5 1, MEKK3 PB1 HTS 107, DSG3 Ab inh 95, MEKK2 WT-MEK5 109 and Apaf1 inhib 13.
`Cc1ccccc1C(=O)NC=C1C(=O)OC(C)(C)OC1=O` gave UBC13 inh 3, MEKK2 mut-MEK5 -1, MEKK3 PB1 HTS 98, DSG3 Ab inh 95, MEKK2 WT-MEK5 101 and Apaf1 inhib -5.
Screening O=C(CC(C(=O)O)c1ccc(Cl)cc1Cl)c1ccc(Cl)cc1 (stereo unspecified) returned UBC13 inh 0, MEKK2 mut-MEK5 0, MEKK3 PB1 HTS 100, DSG3 Ab inh 103, MEKK2 WT-MEK5 101 and Apaf1 inhib -1.
COc1ccccc1CCn1cnc2c3cc(C)ccc3n(C)c2c1=O was read as UBC13 inh 20, MEKK2 mut-MEK5 -16, MEKK3 PB1 HTS 2.0*[inhibitor], MEKK2 WT-MEK5 2.0*[inhibitor], Apaf1 inhib 25, MEKK2wt confirm 104, MEKK2mut-MEK5 3 and MEKK3-MEK5 inh 103.
Screening Cc1cc2cc(CN(Cc3cccs3)C(=S)NCc3ccco3)c(=O)[nH]c2cc1C returned UBC13 inh -4, MEKK2 mut-MEK5 -2, MEKK3 PB1 HTS 94, DSG3 Ab inh 104, MEKK2 WT-MEK5 96 and Apaf1 inhib 8.
For Cc1ccc(C)c(S(=O)(=O)NCc2ccncc2)c1 the results were UBC13 inh -2, MEKK2 mut-MEK5 11, MEKK3 PB1 HTS 137*, DSG3 Ab inh 97, MEKK2 WT-MEK5 128, Apaf1 inhib 4, MEKK2wt confirm 89, MEKK2mut-MEK5 -9 and MEKK3-MEK5 inh 97.
Cc1nc2c(-c3ccc(F)cc3)c(C)nn2c(C)c1CCC(=O)Nc1ccccc1F was read as UBC13 inh 9, MEKK2 mut-MEK5 -13, MEKK3 PB1 HTS 45*[inhibitor], DSG3 Ab inh 90, MEKK2 WT-MEK5 48, Apaf1 inhib 9, MEKK2wt confirm 94, MEKK2mut-MEK5 -7 and MEKK3-MEK5 inh 99.
`S=c1nc(-c2ccccc2Br)[nH][nH]1` gave UBC13 inh 6, MEKK2 mut-MEK5 -3, MEKK3 PB1 HTS 1.0*[inhibitor], DSG3 Ab inh 124, MEKK2 WT-MEK5 -2.0*[inhibitor], Apaf1 inhib -3, MEKK2wt confirm 97, MEKK2mut-MEK5 -3 and MEKK3-MEK5 inh 94.
Screening COc1ccc2c(C)c(C)c(=O)oc2c1OC returned UBC13 inh 12, MEKK2 mut-MEK5 -26, MEKK3 PB1 HTS 2.0*[inhibitor], DSG3 Ab inh 100, MEKK2 WT-MEK5 0.0*[inhibitor], Apaf1 inhib -10, MEKK2wt confirm 104, MEKK2mut-MEK5 -1 and MEKK3-MEK5 inh 101.
For COCC(=O)Oc1cc(-c2ccc(C)cc2C)c(OC(=O)COC)c(-c2ccc(C)cc2C)c1 the results were DSG3 Ab inh 110.
For C=CCSc1nc2c(c(=O)[nH]1)C(c1ccccc1)C(C#N)=C(N)O2 (stereo unspecified) the results were UBC13 inh 8, MEKK2 mut-MEK5 30, MEKK3 PB1 HTS 132*, DSG3 Ab inh 94, MEKK2 WT-MEK5 108, Apaf1 inhib -4, MEKK2wt confirm 98, MEKK2mut-MEK5 -5 and MEKK3-MEK5 inh 97.
`CC(C)c1ccc(NC(=O)COC(=O)c2cc(=O)[nH]c3ccccc23)cc1` gave UBC13 inh 8, DSG3 Ab inh 88 and Apaf1 inhib 12.
